Source: PubChem BioAssay (several laboratories)
KCNQ1 inh – blocks the human KCNQ1 potassium channel; 310,000 compounds, 1.3% hits; AID 2642; CHO-K1 KCNQ1, FluxOR thallium flux fluorescence; stronger effect = higher value; B-score at 10 µM;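 active means compounds whose thallium flux B-score, printed positive for inhibition, exceeds three library SD while starting fluorescence stays within three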;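 further: channel opened by potassium depolarization with thallium stimulus after 20 min compound exposure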
KCNK3 block – human KCNK3 channel inhibition, primary screen; CHO-KCNK3 thallium flux, FluxOR fluorescence; stronger effect = lower value; B-score at 10 µM; 340,000 compounds, 0.84% hits; AID 602410;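 active means B-score under library mean minus 4 SD, starting fluorescence ratio at most library mean plus 5 SD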;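 further: more negative B-score means stronger inhibition of thallium flux through KCNK3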
KCNK9 block – blocks the human KCNK9 two-pore domain potassium channel; B-score at 10 µM; HEK293 KCNK9, FluxOR thallium flux fluorescence; stronger effect = lower value; 310,000 compounds, 1.2% hits; AID 488922;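 active means ratio B-score over 3 SD below the library mean, with starting fluorescence within 5 SD of its mean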;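 further: negative B-score means less thallium flux so channel inhibition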
hERG protect – hERG (human) protection from proarrhythmic block; 310,000 compounds, 0.51% hits; CHO-hERG, FluxOR thallium flux, dofetilide IC70 present; activation (rescue from dofetilide block), less the hit threshold, % at 10 µM; AID 1511;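 active means activation above the mean of controls blocked by dofetilide plus 5 SD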;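 further: thallium influx through hERG after potassium depolarization seen as dye fluorescence rise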
PHOSPHO1 block – inhibitors of human PHOSPHO1 phosphatase. Q8TCT1. recombinant PHOSPHO1, absorbance phosphatase assay. inhibition, % at 13.3 µM. 290,000 compounds, 1.1% hits. AID 1565; in the data active means inhibition above about 60%
KCNQ1 act – potentiators or activators of human KCNQ1 potassium channel | P51787 | CHO-K1 KCNQ1, thallium flux FluxOR fluorescence; stronger effect = higher value | B-score at 10 µM | 310,000 compounds, 0.35% hits;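 active means fluorescence ratio B-score, a plate-corrected score, at least three library SD, with initial intensity B-score within 5 SD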
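System: CHO-K1 cells stably expressing KCNQ1 / Medium: assay buffer for compound exposure, DMSO matched across wells / Reagent: thallium- and potassium-containing depolarizing buffer / Compound: one concentration, matched DMSO / Incubation: 20 min compound pretreatment at room temperature / Measured by: kinetic FluxOR fluorescence, 10 s baseline plus 110 s post-stimulus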
KCNK3 inh conf – human KCNK3 channel inhibition, confirmation assay; shares compounds with KCNK3 block; CHO-KCNK3 thallium flux, FluxOR fluorescence; 0% buffer, 100% carvedilol maximal block; ratio percent of control, % at 10 µM; 2,400 compounds, 99% hits; AID 651638;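 active means ratio percent of control, averaged over triplicates, above buffer control mean plus 5 SD, cut at about 64% in these data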;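 further: ratio is the fluorescence rise from min to max over baseline after thallium stimulus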
KCNK3 noninduced – activity in cells without induced KCNK3 expression; shares compounds with KCNK3 block; non-induced KCNK3 parental cells, FluxOR thallium flux; stronger effect = lower value; thallium flux ratio (lower = more inhibition) at 10 µM; 2,400 compounds, 40% hits; AID 651747;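 active means thallium flux ratio, averaged over three wells, more than 5 SD below the buffer control mean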;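 further: host cells are CHO cells without KCNK3 induction; ratio is peak minus trough fluorescence over baseline then normalized to buffer controls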
Active calls of the source: *; i = inactive; · = no result given. Rows were chosen to be rich in hits. Some 4% of all compounds tested hit in one or more screens of this group.

SMILES	KCNQ1 inh	KCNK3 block	KCNK9 block	hERG protect	PHOSPHO1 block	KCNQ1 act	KCNK3 inh conf	KCNK3 noninduced
O=C(/C=C/c1ccc(O)c(O)c1)OCCc1ccccc1	i	-12*	i	-13	·	i	84*	0.14*
COc1ccc(S(=O)(=O)N2CC(C)N(C(=O)N3CCOCC3)C2)cc1 (configuration not stated)	i	i	i	-10	-2	i	·	·
CCc1ccc(S(=O)(=O)NC2CCCCNC2=O)cc1 (configuration not stated)	i	i	i	-5	18	i	·	·
COCCNC(=O)c1c(CSc2ccccc2)noc1C(=O)NCc1ccccc1	i	i	i	-6	31	i	·	·
Cc1ccc(C(=O)c2cnc3ccccc3c2-c2ccccc2)cc1	i	-9.8*	i	-5	-10	i	118*	0.13*
Cc1cccc(C(=O)O/N=C(\c2ccccc2)c2cccnc2)c1	i	-8.9*	i	-11	-15	i	102*	i
O=C(Nc1ccc2ccccc2c1)c1ccc2[nH]c(=O)c(=O)[nH]c2c1	i	i	i	-4	15	i	·	·
COc1cccc(NC(=O)c2cnn(-c3ccccc3)c2C)c1	i	i	i	-15	49	i	·	·
Cc1ccc(NC(=S)N(CCN2CCOCC2)Cc2cc3cc4c(cc3[nH]c2=O)OCO4)cc1	i	-11*	i	-12	31	i	92*	i
CC(C)C1CC(CCNCc2ccc(N(C)C)cc2)(c2ccccc2)CCO1 (configuration not stated)	i	i	i	-7	-6	i	·	·
COc1ccc(N2CCN(C(=O)Cc3cccs3)CC2)cc1	i	-9.5*	i	3	-1	i	75*	i
COc1ccccc1NC(=O)Nc1nc(CC(=O)NCc2ccccn2)cs1	i	i	i	-11	·	i	·	·
CCOc1ccccc1CNC(c1ccccc1)c1ccccc1	i	-10*	i	-12	14	i	67*	0.16*
Cc1cc(Cl)ccc1NC(=S)NCc1ccccc1	i	-9.5*	i	-1	-3	i	87*	i
Cc1cc(F)ccc1S(=O)(=O)NCC(c1ccc2c(c1)OCO2)N1CCOCC1 (configuration not stated)	i	-11*	i	-15	·	i	70*	i
COc1ccccc1C(=O)Nc1ccc(OCC(=O)N2CCCCC2C)cc1 (configuration not stated)	·	i	·	·	·	·	·	·
Cc1cc(C)c2c3c(c(-c4ccccc4)n2n1)c(=O)n(C)c(=O)n3C	·	i	·	·	·	·	·	·
Cc1ccccc1NC1c2ccccc2C(=O)N1Cc1ccco1 (configuration not stated)	i	-10*	i	-13	13	i	119*	0.15*
CCN(CC)c1ccc2cc(C(=O)NNC(=O)c3ccc(S(=O)(=O)N4CCCCC4)cc3)c(=O)oc2c1	i	i	i	-17	9	i	·	·
C#CCCOC(=O)N1C2=NC(C(=O)OC)=C(C(=O)OC)[C@@H]3N(C)c4ccccc4[C@]23C[C@H]1C(=O)OC	i	i	i	-9	22	i	·	·
CCOc1ccccc1OCCCOc1ccc([N+](=O)[O-])cc1Cl	i	-9.8*	i	3	-8	i	110*	i
Cc1ccc(NC(=S)N(CCN2CCOCC2)Cc2cc3cc4c(cc3[nH]c2=O)OCCO4)cc1	i	-8.9*	i	-12	3	i	98*	i
Cc1ccc(C(CC(N)=O)c2ccco2)cc1 (configuration not stated)	i	i	i	-9	41	i	·	·
Cc1nn(CCCC(=O)Nc2cc(Oc3ccccc3)cc([N+](=O)[O-])c2)c(C)c1[N+](=O)[O-]	i	-8.8*	i	-6	1	i	124*	0.14*
O=C(CCN1CCc2ccccc21)c1ccc2c(c1)OCCO2	i	i	i	-8	-7	i	·	·
SMILES	KCNQ1 inh	KCNK3 block	KCNK9 block	hERG protect	PHOSPHO1 block	KCNQ1 act	KCNK3 inh conf	KCNK3 noninduced
COC(=O)C1=C(C)N(C2CCCCC2)C(=O)/C1=C\c1cccs1	i	-9.8*	i	2	-10	i	98*	0.14*
Fc1cccc(-c2cc3nc4c(c(N5CCOCC5)n3n2)CCCC4)c1	i	-11*	i	-9	-29	i	113*	i
CN1CCN(CCCNC(=O)c2ccc(/C=C3/Sc4ccccc4N(Cc4cccc(Cl)c4)C3=O)cc2)CC1	11*	-9.4*	-7.1*	-20	-38	i	118*	i
CCn1c2ccccc2c2cc(/C=N/NC(=O)c3ccncc3)ccc21	i	-11*	i	-15	17	i	116*	0.14*
Cc1cccc(NC(=O)COc2ccc(-c3nn(C)c(=O)c4ccccc34)cc2)c1	6*	-12*	i	-7	4	i	100*	i
Cc1cc([N+](=O)[O-])ccc1-c1ccc(/C=N/NC(=O)c2ccc(Br)o2)o1	i	-9.4*	i	-1	17	i	105*	i
CCCCc1nn(-c2cc(Cl)ccc2OC)c2c1C(=O)CC(C)(C)C2	i	-10*	i	-4	-19	i	92*	i
CCOc1ccccc1N1CCN(C(=S)NCc2ccc(Cl)cc2)CC1	i	-9*	i	-12	-14	i	119*	i
Cc1cccn2c(=O)c(/C=C(\C#N)C(=O)NCc3ccco3)c(N3CCCCC3)nc12	i	i	i	-13	-4	i	·	·
COc1ccc(C2c3ccc(O)cc3Oc3ncn4nc(-c5ccncc5)nc4c32)cc1OC (configuration not stated)	i	-8.7*	i	-12	21	i	80*	i
Cn1nc(-c2ccc(OCC(=O)Nc3ccccc3)cc2)c2ccccc2c1=O	i	i	i	-13	2	i	·	·
CC1=C(C(=O)OCc2ccccc2)C(c2ccccc2Cl)NC(=O)N1C (configuration not stated)	i	i	i	-8	39	i	·	·
Cc1ccccc1OCc1nc(-c2ccc(Br)o2)no1	i	-12*	i	-2	-21	i	98*	i
